Publication PMC3446773 (Cancer research, 2009)

Experiments:
[1] = test system: MDA-MB-231 orthotopic breast tumor xenograft; test: Orthotopic breast cancer xenograft in nude mice; format: in vivo, nu/nu mice; settings: for Blood vessel density in tumor (CD31 staining): 10 mg/kg i.p. alone, four doses; for Tumor size relative to controls: 10 mg/kg i.p., twice per week for 2 wk, starting 2 wk after cell transplantation; for Tumor volume relative to control group: 3 mg/kg i.p., P < 0.01, 1b vs 1a not different (P = 0.16)
How it was run: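 Female nu/nu mice, 4–6 wk, anesthetized with ketamine/xylazine i.p. Trypsinized MDA-MB-231 cells in cross-linkable ECM (5 × 10^7 cells/mL) were injected into the fourth mammary fat pad (200 µL; 100 µL in 3 mg/kg study). From 2 wk after implant, i.p. twice weekly for 2 wk; six mice/group; saline control. Arms: test compound 10 mg/kg, Taxol 10 mg/kg, Taxol week 1 then compound week 2; diastereomers 3 mg/kg. Volume = width² × length/2.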

human LPA3 = target: T1, human LPA3 (Homo sapiens, UniProt Q9UBY5); test: Ca2+ mobilization assay, LPA3 expressed in RH7777 cells; format: cell-based; settings: for LPA3 ligand type / Ki / IC50: Ca2+ mobilization, RH7777 cells; for Ki: read-out: LPA3 Ki; for IC50: read-out: LPA3 antagonist IC50
T1 sequence (Q9UBY5 1-353): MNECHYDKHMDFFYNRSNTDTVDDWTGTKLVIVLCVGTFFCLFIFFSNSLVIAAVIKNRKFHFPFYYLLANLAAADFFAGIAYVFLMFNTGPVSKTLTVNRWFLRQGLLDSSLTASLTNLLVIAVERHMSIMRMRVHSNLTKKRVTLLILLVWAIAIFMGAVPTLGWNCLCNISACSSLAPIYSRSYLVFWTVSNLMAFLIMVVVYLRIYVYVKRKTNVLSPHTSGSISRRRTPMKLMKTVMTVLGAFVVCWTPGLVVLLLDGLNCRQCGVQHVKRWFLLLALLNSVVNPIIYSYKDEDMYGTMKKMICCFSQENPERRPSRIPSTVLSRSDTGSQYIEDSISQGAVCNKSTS
How it was run: (§1)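 Intracellular Ca2+ mobilization measured in RH7777 cells expressing the human receptor (LPA1, LPA2, LPA3 or LPA5); parental line intrinsically unresponsive to LPA. Both activation and inhibition of LPA responses tested. Quadruplicate tests; EC50, IC50 and Ki derived by sigmoid curve fitting.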

human LPA5 = human LPA5 (Homo sapiens, UniProt Q9H1C0); test: Ca2+ mobilization assay, LPA5 expressed in RH7777 cells; format: cell-based; settings: for LPA5 ligand type: transiently transfected; for LPA5 E max: at 10 μmol/L
human LPA5, sequence (Q9H1C0 whole entry): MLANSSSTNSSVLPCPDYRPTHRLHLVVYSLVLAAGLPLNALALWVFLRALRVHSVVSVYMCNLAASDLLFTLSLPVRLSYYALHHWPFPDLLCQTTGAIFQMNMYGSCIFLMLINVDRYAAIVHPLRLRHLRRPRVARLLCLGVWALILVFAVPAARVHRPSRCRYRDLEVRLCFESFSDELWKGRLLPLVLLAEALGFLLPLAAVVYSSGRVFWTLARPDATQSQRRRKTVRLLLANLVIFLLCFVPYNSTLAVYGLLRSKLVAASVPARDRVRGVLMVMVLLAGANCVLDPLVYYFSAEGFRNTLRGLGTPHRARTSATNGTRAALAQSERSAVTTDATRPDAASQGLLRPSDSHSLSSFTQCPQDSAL
How it was run: as §1

human LPA1 = human LPA1 (Homo sapiens, UniProt Q92633); test: Ca2+ mobilization assay, LPA1 expressed in RH7777 cells; format: cell-based; settings: for Ki: read-out: LPA1 Ki; for IC50: read-out: LPA1 antagonist IC50
human LPA1, sequence (Q92633 whole entry): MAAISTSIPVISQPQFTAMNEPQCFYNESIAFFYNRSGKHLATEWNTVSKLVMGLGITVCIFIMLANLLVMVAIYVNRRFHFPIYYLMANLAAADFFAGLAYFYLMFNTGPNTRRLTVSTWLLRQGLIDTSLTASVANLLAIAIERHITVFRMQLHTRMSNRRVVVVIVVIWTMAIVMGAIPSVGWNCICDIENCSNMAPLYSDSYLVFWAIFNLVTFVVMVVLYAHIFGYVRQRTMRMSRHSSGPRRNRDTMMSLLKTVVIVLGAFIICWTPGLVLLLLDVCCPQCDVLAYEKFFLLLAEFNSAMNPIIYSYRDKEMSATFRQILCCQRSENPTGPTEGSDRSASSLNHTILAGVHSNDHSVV
How it was run: as §1

[2] = target: T2, recombinant hemagglutinin-tagged ATX (ATX-HA) (Homo sapiens, UniProt Q13822); test: ATX assay, hydrolysis of fluorogenic substrate FS-3; format: biochemical; settings: for ATX inhibition: 10 μmol/L, FS-3 substrate 1 μmol/L, 2 h, 37°C; for IC50: read-out: ATX inhibition IC50, FS-3 substrate, 0.01 to 10 μmol/L
How it was run: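 Mixed with FS-3 (final 1 µmol/L) and test compound (0.01–10 µmol/L) in assay buffer with BSA. Fluorescence read at ex 485/em 538 nm over 2 h, 37°C. The 0–120 min difference was normalized to vehicle; triplicate wells, % inhibition; Student's t test.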

[3] = target: T2, recombinant hemagglutinin-tagged ATX (ATX-HA); settings: at 10 μmol/L; previously observed; cited from earlier work
human LPA4 = human LPA4 (Homo sapiens, UniProt Q99677); test: Ca2+ mobilization assay, LPA4 expressed in CHO cells; format: cell-based; settings: for LPA4 ligand type: Ca2+ mobilization, CHO cells; for LPA4 inhibition: at 30 μmol/L (400 nmol/L LPA)
human LPA4, sequence (Q99677 whole entry): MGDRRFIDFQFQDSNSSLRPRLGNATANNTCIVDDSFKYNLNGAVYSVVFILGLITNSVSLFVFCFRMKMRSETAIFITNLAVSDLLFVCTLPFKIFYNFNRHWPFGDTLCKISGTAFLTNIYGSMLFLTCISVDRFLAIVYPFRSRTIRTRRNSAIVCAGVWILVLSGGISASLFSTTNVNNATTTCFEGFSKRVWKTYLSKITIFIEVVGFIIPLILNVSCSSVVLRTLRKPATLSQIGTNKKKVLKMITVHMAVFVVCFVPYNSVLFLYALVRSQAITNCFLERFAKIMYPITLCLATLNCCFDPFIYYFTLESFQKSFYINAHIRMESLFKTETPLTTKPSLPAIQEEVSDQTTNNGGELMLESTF

MDA-MB-231 cells [4] = test: Scratch wound assay; format: cell-based, human; settings: for Effect on MDA-MB-231 cell migration: 10 and 40 μmol/L, 24 h
human LPA2 = human LPA2 (Homo sapiens, UniProt Q9HBW0); test: Ca2+ mobilization assay, LPA2 expressed in RH7777 cells; format: cell-based; settings: for Ki: read-out: LPA2 Ki; for IC50: read-out: LPA2 antagonist IC50
human LPA2, sequence (Q9HBW0 whole entry): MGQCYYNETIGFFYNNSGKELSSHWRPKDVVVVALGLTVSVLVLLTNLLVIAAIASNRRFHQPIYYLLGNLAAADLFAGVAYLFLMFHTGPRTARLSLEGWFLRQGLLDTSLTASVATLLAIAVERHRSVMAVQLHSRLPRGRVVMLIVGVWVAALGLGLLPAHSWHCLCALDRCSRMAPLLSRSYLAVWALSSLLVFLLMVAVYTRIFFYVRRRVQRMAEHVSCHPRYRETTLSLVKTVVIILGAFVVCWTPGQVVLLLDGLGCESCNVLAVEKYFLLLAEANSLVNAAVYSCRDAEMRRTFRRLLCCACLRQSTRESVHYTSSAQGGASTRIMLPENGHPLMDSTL
How it was run: as §1

MDA-MB-231 cells [5] = test: In vitro invasion assay through Matrigel-coated transwell membranes; format: cell-based, human; settings: P < 0.05
[6] = Ca2+ mobilization, RH7777 cells

Row | SMILES | Blood vessel density in tumor (CD31 staining) [1] | Tumor size relative to controls [1] | LPA3 ligand type (human LPA3) | LPA5 ligand type (human LPA5; [6]) | LPA5 E max (human LPA5) [%] | LPA1 ligand type (human LPA1) | Ki (human LPA1) [nM] | IC50 (human LPA1) [nM] | ATX inhibition [2] | LPA4 ligand type (human LPA4) | LPA4 inhibition (human LPA4) [%] | LPA2 ligand type (human LPA2) | Ki (human LPA2) [nM] | IC50 (human LPA2) [nM] | Ki (human LPA3) [nM] | IC50 (human LPA3) [nM] | Inhibition of MDA-MB-231 invasion (MDA-MB-231 cells [5]) | IC50 [2] [nM] | Effect on MDA-MB-231 cell migration (MDA-MB-231 cells [4]) | Tumor volume relative to control group [1] | further results
1 | CC(=O)O[C@H]1C(=O)[C@@]2(C)[C@H]([C@H](OC(=O)c3ccccc3)[C@]3(O)C[C@H](OC(=O)[C@H](O)[C@@H](NC(=O)c4ccccc4)c4ccccc4)C(C)=C1C3(C)C)[C@]1(OC(C)=O)CO[C@@H]1C[C@@H]2O [Taxol, reference compound] | statistically different from the control | reduction of tumor size relative to controls | – | – | – | – | – | – | – | – | – | – | – | – | – | – | – | – | – | – | –
2 | CCCCCCCCCCCCCCCC(=O)OCC(O)CC(Br)P(=O)(O)O (stereo not drawn) [compound 1, palmitoyl α-bromomethylenephosphonate] | significantly lower blood vessel density | reduction of tumor size relative to controls | Antagonist | Partial agonist | 54 | Antagonist | 805 | 4520 | 102 ± 2.7% inhibition (10 μmol/L) | Antagonist | 13.9 | Antagonist | 245 | 468 | – | – | – | – | – | – | LPA3 inhibition (human LPA3; at 30 μmol/L (200 nmol/L LPA)): 71.3%; EC50 (human LPA5; read-out: LPA5 agonist EC50, Ca2+ mobilization, NS = non-saturated): 1280 nM; ATX activity inhibited [3]: over 98%; Effect of mixed diastereomers on cell migration (MDA-MB-231 cells [4]; data not shown): intermediate inhibition of cell migration; Blood vessel density in tumor (CD31 staining), sequential treatment ([1]; Taxol (10 mg/kg, two doses) then BrP-LPA 1 (10 mg/kg, two doses), i.p.): statistically different from the control; Tumor size relative to controls, sequential treatment ([1]; two injections of Taxol (10 mg/kg) week 1, then two injections of BrP-LPA 1 (10 mg/kg) week 2, i.p.): reduction of tumor size relative to controls
3 | CCCCCCCCCCCCCCCC(=O)OC[C@@H](O)C[C@H](Br)P(=O)(O)O [1b] | – | – | Antagonist | Antagonist | – | Antagonist | 752 | 2080 | 99.4 ± 2.7 % Inhibition (10 μmol/L) | Antagonist | 33.1 | Antagonist | 241 | 275 | 623 | 2090 | ~ 52% | 22 | inhibited the MDA-MB-231 cell migration | significantly decreased the tumor volume | Ki (human LPA5; read-out: LPA5 Ki, Ca2+ mobilization, RH7777 cells): 376 nM; IC50 (human LPA5; read-out: LPA5 antagonist IC50, Ca2+ mobilization, RH7777 cells): 977 nM; Decrease of MDA-MB-231 cell migration vs untreated control (MDA-MB-231 cells [4]; 40 μmol/L, P < 0.05): 57%
4 | CCCCCCCCCCCCCCCC(=O)OC[C@@H](O)C[C@@H](Br)P(=O)(O)O [1a] | – | – | Antagonist | Partial agonist | 64 | Antagonist | 273 | 648 | 98.1 ± 2.3% inhibition (10 μmol/L) | Antagonist | 35.1 | Antagonist | 250 | 288 | 1830 | 4440 | ~ 52% | 165 | inhibited the MDA-MB-231 cell migration | significantly decreased the tumor volume | –
